Compound activity: PubChem BioAssay, several laboratories
Rin1 Abl inh: blocks binding of human Rin1 to Abl; AID 588664; hit rate 0.4% among 360,000; TR-FRET Rin1/Abl binding, biochemical; inhibition, % at 7.35 µM; in the data active means inhibition above about 5%, passing the limit was not always enough
MT1-MMP act inh: inhibitors of human MT1-MMP activation; AID 651647; HT1080 RFP-PRO-GFP cells, GFP/RFP ratio fluorescence, overnight; percent of plate control window, DMSO zero; GFP/RFP ratio change, % at 20 µM; hit rate 0.061% among 360,000;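 active means GFP/RFP ratio change of at least 30% with cell ATP level not reduced by more than half and red fluorescence within 50% of control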
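Assay system: HT1080 cells carrying an RFP-PRO-GFP reporter | Dosing: Single dose of 20 µM compound, 1% DMSO final | Incubation: Cells overnight before dosing, compound overnight, 37 °C, 5% CO2 | Evaluation: GFP/RFP fluorescence ratio | Control set: DMSO and RFP-L50D-GFP cell wells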
SKN-1 inh: inhibitors of C. elegans SKN-1. hit rate 0.49% among 360,000. inhibition, % at 21.8 µM. AID 624304. C. elegans VP596 Pgst-4::GFP/RFP ratio, acrylamide-induced, 24 h;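 active means interference check ratio from 0.5 to 1.5 plus GFP to RFP signal ratio inhibition reaching or exceeding a fixed threshold, cut at about 30% in these data, passing the limit was not always enough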
Arr AP2 block: inhibitors of human beta-arrestin and AP2 interaction; FITC-arrestin peptide / GST-AP2 beads, flow cytometry; AP2 beta2 appendage carries R879A mutation; AID 504490; hit rate 0.31% among 340,000; inhibition, % at 10 µM;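 active means inhibition above a set limit, near 3 SD of compounds lacking own fluorescence, cut at about 54% in these data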
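System: GST-AP2 R879A glutathione beads. Medium: PBS with 0.05% Tween 20 and 0.1% BSA. Also added: FITC-arrestin peptide, 50 nM. Incubation: 12 min plus 1 h, RT. Measured by: high-throughput flow cytometry of beads, ex 488, em 535 nm. Evaluation: percent drop in bead-associated FITC signal.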
TbMetRS inhib: blocks T. brucei methionyl-tRNA synthetase activity; hit rate 0.4% among 360,000; purified T. brucei MetRS, ATP depletion, Kinase-Glo luminescence; inhibition, % at 11.9 µM;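 active means inhibition above a per-plate cutoff of the control wells' mean inhibition plus 3 SD, cut at about 5.5% in these data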
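Test system: purified T. brucei MetRS enzyme. Also added: ATP, methionine and E. coli bulk tRNA substrates. Compound: 11.9 µM single point. Schedule: 15 min enzyme-compound preincubation, 2 h reaction, 10 min detection, 25 °C. Signal: luciferase luminescence of residual ATP, Kinase-Glo. Evaluation: percent inhibition versus plate control medians. Controls: DMSO wells, low control.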
Each line names hits and unclear results; the compound was inactive in the other large screens. Most compounds without a hit are left out; they make up all but 1.6% or so of the library.

CCC(C)(C)C(=O)Nc1ncc(S(=O)(=O)c2ccc([N+](=O)[O-])cc2)s1	SKN-1 inh 36
COc1cc(NCCCCC(C)N)c2nccc(C)c2c1 (stereo not given)	SKN-1 inh 35.9 (no result: Arr AP2 block)
O=C(Nc1ccc(Cl)c(Cl)c1)Nc1ccon1	SKN-1 inh 45.9
CC(C)[C@@H]1Cc2[nH]c(=O)[nH]c(=O)c2[C@H](c2ccc(F)cc2)O1	none (no result: Rin1 Abl inh, Arr AP2 block)
COc1cc(NC(=O)N2CCc3nc(Nc4cc(Cl)cc(Cl)c4)ncc3C2)cc(OC)c1OC	none (no result: Arr AP2 block)
O=C(Nc1ccc([N+](=O)[O-])cc1)c1ccccc1	SKN-1 inh 37.2
O=C(NCCc1ccc(Cl)cc1)Nc1cccc(Cl)c1	TbMetRS inhib 7.0
Cc1ccc(S(=O)(=O)N2CC=C(c3c(C)n(C)c4ccccc34)CC2)cc1	SKN-1 inh 52
COC(=O)[C@]12CCCCC=C1N(Cc1ccccc1)C(=O)[C@H](CC(=O)NCC13CC4CC(CC(C4)C1)C3)C2	none (no result: Rin1 Abl inh, Arr AP2 block)
O=C1C(=C(O)c2ccccc2)C(=O)c2ccccc21	Rin1 Abl inh 13
COc1cccc(CN(CC(=O)NCC2CCCO2)C(=O)CNS(=O)(=O)c2ccccc2)c1 (stereo not given)	none
C#CCOCCOCCOCCNc1nc(N2CCN(C(=O)CCCCCCCCCCNC(=O)Cn3cc(CCCCCN)nn3)CC2)nc(N2CCN(C(=O)CCCCCCCCCCNC(=O)[C@H]([C@@H](C)CC)n3cc(CCCCN=C(N)N)nn3)CC2)n1	Rin1 Abl inh 15
O=c1cc(-c2ccccc2)oc2c1CCCC2	none (no result: Arr AP2 block)
COCOCCn1cc(CN2CCS(=O)(=O)N(Cc3ccc(-c4cccc(N(C)C)c4)cc3)C(C(C)C)C2=O)nn1 (stereo not given)	SKN-1 inh 36 (no result: Arr AP2 block)
O=C(Nc1ccccc1)NN(C(=O)CCl)c1ccccc1	none
Nc1cc2c(cc1Br)-c1c(C(=O)O)cccc1C2O (stereo not given)	none
O=C(NCc1ccccc1)C(c1ccc(-c2ccccc2)cc1)n1c(=O)c(-c2ccco2)nc2ccccc21 (stereo not given)	none (no result: Rin1 Abl inh, Arr AP2 block)
Cc1c(C(O)CN2CCN(Cc3ccc4c(c3)OCO4)CC2)c2ccccc2n1C (stereo not given)	none
CCCCCNC(=O)C(C1CC1)n1c(=O)c(-c2ccco2)nc2ccccc21 (stereo not given)	none (no result: Rin1 Abl inh, Arr AP2 block)
COc1cc(/C=C2/C(=O)N(c3cccc(Br)c3)N=C2C)cc(OC)c1O	none
CC(C)c1ccc(S(=O)(=O)/N=C2/C=C(Sc3ncn[nH]3)C(=O)c3ccccc32)cc1	Rin1 Abl inh 7.7
Cc1ccc(/C(N)=N/OC(=O)CSc2ccccc2)cc1	none
FC(F)(F)c1cc(Cl)c2nc(-c3ccccc3)cn2c1	SKN-1 inh 41
CCOc1ccc(/C=C/C2=Cc3c(sc(NC(=O)CSc4n[nH]c(N)n4)c3C#N)C(C)(C)C2)cc1	SKN-1 inh 37
O=S(=O)(c1ccc(Cl)cc1)N1CCC(N2CCOCC2)CC1	none
Cc1cccc(/C=C/C(=O)c2ccc(NC3=NCCCS3)cc2)c1	SKN-1 inh 60
Cc1ccc(S(=O)(=O)c2c(N)n(CCCN(C)C)c3nc4ccccc4nc23)cc1	none
O=C(/C=C\Nc1ccccn1)c1ccccc1	SKN-1 inh 61
CCN(C(=O)CN1C(=O)S/C(=C\c2cccc(Cl)c2)C1=O)C1CCS(=O)(=O)C1 (stereo not given)	SKN-1 inh 37
C#CCOCCOCCOCCNc1nc(N2CCN(C(=O)CCCCCCCCCCNC(=O)[C@H]([C@@H](C)CC)n3cc(CCCCCN)nn3)CC2)nc(N2CCN(C(=O)CCCCCCCCCCNC(=O)[C@H]([C@@H](C)CC)n3cc(CCCCN=C(N)N)nn3)CC2)n1	none
COC(=O)c1cccc(-n2cnnn2)c1	none
CCN(CC)c1ccc(C2NC(=O)c3ccccc3N2)cc1 (stereo not given)	SKN-1 inh 37
O=C(Nc1cc(C(F)(F)F)ccc1N1CCCCC1)C1=COCCO1	SKN-1 inh 39.3 (no result: Arr AP2 block)
CC(=O)Nc1ccc(S(=O)(=O)NCCC(=O)NCC2COc3ccccc3O2)cc1 (stereo not given)	none
O=c1[nH][nH]c2c1[C@H](c1ccc(F)cc1)O[C@H](CCc1ccccc1)C2	none (no result: Rin1 Abl inh, Arr AP2 block)
Fc1ccc(-c2nc3ccc(Br)cn3c2Cc2ccccc2C(F)(F)F)cc1	SKN-1 inh 50.9 (no result: Arr AP2 block)
Cn1c(=O)c2c(-c3ccccc3)n(-c3ccc(N)cc3)cc2n(C)c1=O	SKN-1 inh 49 (no result: Arr AP2 block)
COc1ccccc1S(=O)(=O)N(C)C[C@@H]1OCc2cnnn2CCCC(=O)N([C@H](C)CO)C[C@@H]1C	none (no result: Arr AP2 block)
O=C(NCc1ccccc1CN1CCCC1)c1cccc(N2CCCC2=O)c1	none
Cc1ccc(NC(=O)COc2ccc(Br)cc2CO)cc1S(=O)(=O)N1CCOCC1	SKN-1 inh 41
CCc1nnc(NC(=O)CC(C)c2ccccc2)s1 (stereo not given)	SKN-1 inh 36
COc1cccc(-n2cnnn2)c1	SKN-1 inh 40
CC(C)(C)CC(=O)NC(=S)N1CCCCCC1	SKN-1 inh 81.2
COc1ccc(/C=C2\SC(=S)N(CCCCCC(=O)Nc3cc(C)on3)C2=O)cc1OC	none
CC1=NN(c2ccccc2)C(=O)/C1=C\C=C1/N(C)c2ccccc2C1(C)C	SKN-1 inh 46.8
CCNC(=S)NNC(=O)c1cc(-c2cccc(OCC)c2)nc2ccccc12	none
CCN1C(=S)SC(=O)C1=C1C=C(C)OC(C)=C1	SKN-1 inh 44
O=C(Nc1nc2ccccc2s1)c1ccccc1	SKN-1 inh 65
O=[N+]([O-])c1cc(CN2CCCC2)ccc1Sc1ccc(Cl)cc1	SKN-1 inh 51.9
Brc1ccc(-c2cn3cccnc3n2)cc1	SKN-1 inh 48
CCC(=O)N1CCN(c2ccc(NC(=O)c3cc4ccccc4o3)cc2Cl)CC1	SKN-1 inh 31
N#Cc1nc(COc2ccc(Cl)cc2Cl)oc1N1CCN(c2ccccc2)CC1	none
Cn1c(N=Nc2ccccc2)nc2ccccc21	SKN-1 inh 40
O=C1CSCc2nc3ccccc3n21	none
CCCc1nc2sc3c(c2c(=O)n1NC(=O)CCC(=O)OC)CCCC3	none
COc1ccc2cc(C(=O)C3CCCN(C(=O)c4cccnc4)C3)ccc2c1 (stereo not given)	none
Cc1ccccc1-n1c(SCC(=O)O)nc2sc3c(c2c1=O)CCCC3	SKN-1 inh 36
CC(C)NC(=O)Nc1ccc2c(c1)C(=O)N([C@H](C)CO)C[C@H](C)[C@@H](CN(C)S(=O)(=O)c1ccc(F)cc1)O2	none
NS(=O)(=O)c1cccc(NC(=O)COC(=O)Cn2cnc3ccccc32)c1	none
O=c1cc(CO)oc(C(Nc2ccccn2)c2ccccc2Cl)c1O (stereo not given)	none
CC(=O)Nc1ccc(S(=O)(=O)N(C)CC(=O)NNC(=O)c2cccs2)cc1	SKN-1 inh 42
Cc1cc(NC(=O)CSc2nc3ccccc3c(=O)n2Cc2ccc(F)cc2)no1	SKN-1 inh 32
O=C(Cn1cnc2ccccc21)Nc1cccc(S(=O)(=O)N2CCCC2)c1	TbMetRS inhib 36
Cc1c(CN2CCCC(C(=O)Nc3cccc(-n4cccn4)c3)C2)cnn1C (stereo not given)	SKN-1 inh 36
Cc1ccc(-c2csc(-c3ccncc3)n2)cc1	SKN-1 inh 41
